This is an account of results in publication PMC9924264 (Journal of Medicinal Chemistry, 2023).

SMILES strings stand for the structures.

Usually IC50 stands for the concentration needed to halve the response being measured. A low value points to greater potency in that assay.

A short description of series [1]: Metabolic stability in mouse liver microsomes. It counts as in vitro ADME. As to conditions: compared with analogue (CDD-1115 for CDD-1281, CDD-1431 for CDD-1653).
Series [2] has as its system pSMAD1/5 in human umbilical vein endothelial cells (HUVECs). The series is described as follows: pSMAD1/5 Western blot, BMP9-stimulated HUVECs. It counts as cell-based. As to conditions: 25 μM, 30 min pretreatment, 0.5 ng/mL BMP9 15 min. The essentials: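 HUVECs, about 3 × 10^5 per well, starved overnight in Kaighn's F-12 with 0.5% FBS and 30 μg/mL endothelial cell growth supplement. Pretreated with inhibitors for 30 min, then given 0.5 ng/mL BMP9 for 15 min. Lysed with protease and phosphatase inhibitors. SDS-PAGE immunoblot for pSMAD1/5, SMAD1, SMAD5 and GAPDH, with densitometry. n = 3 biological replicates; one-way ANOVA with Tukey post hoc test.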

The next series addresses BMPR1A (ALK3) (Homo sapiens, UniProt P36894). The series is described as follows: ThermoFisher SelectScreen LanthaScreen assay. It counts as binding. To be noted: for selectivity: ALK3 vs BMPR2. A general note: Time-resolved FRET reads energy transfer from a long-lived donor to a nearby acceptor.
For the next series, the target named is T1, TGFBR1 (ALK5) (Homo sapiens, UniProt P36897).
T1 sequence (P36897 34-503): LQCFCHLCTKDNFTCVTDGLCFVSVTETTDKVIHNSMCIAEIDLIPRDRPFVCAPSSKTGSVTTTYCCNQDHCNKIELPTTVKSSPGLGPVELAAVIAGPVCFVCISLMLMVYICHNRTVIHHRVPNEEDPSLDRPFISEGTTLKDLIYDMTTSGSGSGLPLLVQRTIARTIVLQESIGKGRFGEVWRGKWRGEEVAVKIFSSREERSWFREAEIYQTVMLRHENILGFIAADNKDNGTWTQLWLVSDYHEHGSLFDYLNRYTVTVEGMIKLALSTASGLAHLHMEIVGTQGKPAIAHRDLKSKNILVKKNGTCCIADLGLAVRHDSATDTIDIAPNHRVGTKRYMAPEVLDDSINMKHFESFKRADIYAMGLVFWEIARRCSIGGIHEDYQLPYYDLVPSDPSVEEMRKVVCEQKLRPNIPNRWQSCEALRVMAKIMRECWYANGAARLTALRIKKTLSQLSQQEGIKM
The series is described as follows: ThermoFisher SelectScreen LanthaScreen assay. It counts as binding. As to conditions: for selectivity: ALK5 vs BMPR2.

The target of another series is T2, BMPR2 (Homo sapiens, UniProt Q13873).
T2 sequence (Q13873 27-1038): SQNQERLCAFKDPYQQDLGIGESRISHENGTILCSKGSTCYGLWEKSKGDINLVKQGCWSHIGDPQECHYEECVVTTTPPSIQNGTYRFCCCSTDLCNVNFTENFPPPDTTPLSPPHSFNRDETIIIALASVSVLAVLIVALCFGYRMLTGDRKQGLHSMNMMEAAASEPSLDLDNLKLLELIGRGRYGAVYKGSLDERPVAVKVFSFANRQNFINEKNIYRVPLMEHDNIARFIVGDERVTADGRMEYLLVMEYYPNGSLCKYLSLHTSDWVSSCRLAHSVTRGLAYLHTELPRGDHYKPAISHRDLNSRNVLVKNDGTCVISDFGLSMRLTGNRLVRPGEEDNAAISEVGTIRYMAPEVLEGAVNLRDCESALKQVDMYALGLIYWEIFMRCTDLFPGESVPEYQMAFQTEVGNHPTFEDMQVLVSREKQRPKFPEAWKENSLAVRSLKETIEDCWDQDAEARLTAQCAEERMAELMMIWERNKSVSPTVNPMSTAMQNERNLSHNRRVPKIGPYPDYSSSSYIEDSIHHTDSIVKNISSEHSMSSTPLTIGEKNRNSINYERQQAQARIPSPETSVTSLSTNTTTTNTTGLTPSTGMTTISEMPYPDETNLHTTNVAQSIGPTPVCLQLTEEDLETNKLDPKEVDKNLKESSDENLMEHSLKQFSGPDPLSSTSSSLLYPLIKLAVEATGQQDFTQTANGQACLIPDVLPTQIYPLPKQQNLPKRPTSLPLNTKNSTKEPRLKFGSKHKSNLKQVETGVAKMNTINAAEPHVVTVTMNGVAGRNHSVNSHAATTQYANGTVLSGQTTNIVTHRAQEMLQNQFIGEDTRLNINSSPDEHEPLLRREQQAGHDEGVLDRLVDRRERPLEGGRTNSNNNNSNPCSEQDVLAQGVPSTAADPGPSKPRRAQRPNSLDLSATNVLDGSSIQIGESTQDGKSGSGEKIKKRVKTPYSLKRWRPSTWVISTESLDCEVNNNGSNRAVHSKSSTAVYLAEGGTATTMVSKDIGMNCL
The series is described as follows: ThermoFisher SelectScreen LanthaScreen assay. To be noted: than CDD-1115. The series is classed as binding.

A short description of series [3]: Metabolic stability in human liver microsomes. The series is classed as in vitro ADME. To be noted: compared with analogue (CDD-1115 for CDD-1281, CDD-1431 for CDD-1653). The essentials:
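Human liver microsomes (0.5 mg protein/mL) incubated at 37 °C with test compound (2.0 μM) and NADPH cofactor (1.0 mM). Samples taken at 0, 30 and 60 min, in duplicate. […] Half-life was compared with that of the paired structural analogue.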
In general terms: Microsomes from liver hold many membrane-bound enzymes, among them those of drug oxidation.

For the next series, the target named is BMPR1B (ALK6) (Homo sapiens, UniProt O00238). The series is described as follows: ThermoFisher SelectScreen LanthaScreen assay. The series is classed as binding. As to conditions: for selectivity: ALK6 vs BMPR2.
For another series, the target named is TGFBR2 (Homo sapiens, UniProt P37173). The series is described as follows: ThermoFisher SelectScreen LanthaScreen assay. It counts as binding.
The target of a further series is T3, ACVR1 (ALK2) (Homo sapiens, UniProt Q04771).
T3 sequence (Q04771 21-509): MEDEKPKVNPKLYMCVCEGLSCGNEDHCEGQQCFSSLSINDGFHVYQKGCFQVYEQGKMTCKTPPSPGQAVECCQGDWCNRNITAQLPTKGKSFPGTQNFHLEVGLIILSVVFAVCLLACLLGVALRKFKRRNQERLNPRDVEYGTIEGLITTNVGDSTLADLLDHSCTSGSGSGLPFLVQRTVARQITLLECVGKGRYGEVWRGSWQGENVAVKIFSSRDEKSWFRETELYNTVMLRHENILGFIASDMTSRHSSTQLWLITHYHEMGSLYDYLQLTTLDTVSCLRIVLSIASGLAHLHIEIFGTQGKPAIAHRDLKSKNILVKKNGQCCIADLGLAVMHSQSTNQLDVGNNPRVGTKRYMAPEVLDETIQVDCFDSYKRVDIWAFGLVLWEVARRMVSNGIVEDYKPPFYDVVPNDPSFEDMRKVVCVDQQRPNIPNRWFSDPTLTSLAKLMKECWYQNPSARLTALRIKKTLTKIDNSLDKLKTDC
The experiment in a line: ThermoFisher SelectScreen LanthaScreen assay. The series is classed as binding. To be noted: ALK2, text.

The target of a further series is ACVRL1 (ALK1) (Homo sapiens, UniProt P37023). The series is described as follows: ThermoFisher SelectScreen LanthaScreen assay. It counts as binding. To be noted: ALK1, text.
For the next series, the target named is T4, BMPR2 kinase domain (Homo sapiens, UniProt Q13873).
T4 sequence (Q13873 188-517): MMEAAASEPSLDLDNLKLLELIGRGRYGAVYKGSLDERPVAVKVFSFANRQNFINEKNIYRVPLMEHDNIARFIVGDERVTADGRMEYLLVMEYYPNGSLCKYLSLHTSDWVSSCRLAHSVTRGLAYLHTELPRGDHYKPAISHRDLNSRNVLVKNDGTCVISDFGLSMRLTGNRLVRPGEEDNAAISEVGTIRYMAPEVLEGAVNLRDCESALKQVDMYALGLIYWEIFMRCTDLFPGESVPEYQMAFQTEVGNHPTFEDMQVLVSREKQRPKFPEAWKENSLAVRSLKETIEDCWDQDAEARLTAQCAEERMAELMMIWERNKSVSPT
The series is described as follows: Thermal shift assay. It counts as binding. As to conditions: 50 μM compound; BMPR2 alone Tm 52.1 °C. The essentials:
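Purified BMPR2 kinase domain (1 μg) in 50 mM Tris–HCl pH 7.5, 150 mM NaCl with 50 μM test compound and 5× SYPRO Orange. Heated 20 to 95 °C, fluorescence read every 10 s. Tm taken from the unfolding curve; three technical replicates averaged.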

The target of the next series is T5, ACVR1B (ALK4) (Homo sapiens, UniProt P36896).
T5 sequence (P36896 24-505): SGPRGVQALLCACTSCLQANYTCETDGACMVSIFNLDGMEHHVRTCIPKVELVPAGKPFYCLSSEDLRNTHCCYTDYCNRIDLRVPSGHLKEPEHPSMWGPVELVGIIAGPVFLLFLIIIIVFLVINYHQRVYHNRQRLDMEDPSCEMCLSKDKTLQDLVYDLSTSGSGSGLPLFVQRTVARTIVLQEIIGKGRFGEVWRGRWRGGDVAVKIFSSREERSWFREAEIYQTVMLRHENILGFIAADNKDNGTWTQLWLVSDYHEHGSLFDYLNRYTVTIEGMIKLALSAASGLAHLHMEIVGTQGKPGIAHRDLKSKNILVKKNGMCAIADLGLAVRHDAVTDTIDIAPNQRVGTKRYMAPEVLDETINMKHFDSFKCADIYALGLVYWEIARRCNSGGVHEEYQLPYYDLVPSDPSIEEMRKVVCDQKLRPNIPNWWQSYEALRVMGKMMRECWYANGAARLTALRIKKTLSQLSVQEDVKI
The series is described as follows: ThermoFisher SelectScreen Z’-LYTE assay. To be noted: N/A = not active. It counts as biochemical.

Another series concerns the target ACVR2B (Homo sapiens, UniProt Q13705). The series is described as follows: ThermoFisher SelectScreen LanthaScreen assay. It counts as binding. As to conditions: N/A = not active. The essentials: (§1)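 Outsourced kinase profiling in TR-FRET binding format, measuring displacement of a tight-binding tracer from the kinase by test compound. IC50 reported.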
In a further series the target is ACVR2A (Homo sapiens, UniProt P27037). The series is described as follows: ThermoFisher SelectScreen LanthaScreen assay. To be noted: N/A = not active. The series is classed as binding. The essentials: as §1
ACVR2A, sequence (P27037 20-513): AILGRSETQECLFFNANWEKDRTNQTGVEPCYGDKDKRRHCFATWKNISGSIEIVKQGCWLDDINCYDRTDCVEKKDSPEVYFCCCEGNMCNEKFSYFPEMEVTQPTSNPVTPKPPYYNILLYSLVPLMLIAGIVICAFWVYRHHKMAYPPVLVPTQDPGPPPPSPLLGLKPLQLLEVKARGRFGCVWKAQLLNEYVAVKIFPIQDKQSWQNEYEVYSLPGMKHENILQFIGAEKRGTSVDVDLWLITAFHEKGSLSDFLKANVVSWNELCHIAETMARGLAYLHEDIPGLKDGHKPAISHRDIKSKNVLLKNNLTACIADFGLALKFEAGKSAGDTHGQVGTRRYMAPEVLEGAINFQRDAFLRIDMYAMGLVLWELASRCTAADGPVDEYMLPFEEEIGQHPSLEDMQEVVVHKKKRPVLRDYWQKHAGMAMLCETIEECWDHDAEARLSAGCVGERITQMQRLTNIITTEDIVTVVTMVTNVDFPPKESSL

TGFBR2, sequence (P37173 23-567): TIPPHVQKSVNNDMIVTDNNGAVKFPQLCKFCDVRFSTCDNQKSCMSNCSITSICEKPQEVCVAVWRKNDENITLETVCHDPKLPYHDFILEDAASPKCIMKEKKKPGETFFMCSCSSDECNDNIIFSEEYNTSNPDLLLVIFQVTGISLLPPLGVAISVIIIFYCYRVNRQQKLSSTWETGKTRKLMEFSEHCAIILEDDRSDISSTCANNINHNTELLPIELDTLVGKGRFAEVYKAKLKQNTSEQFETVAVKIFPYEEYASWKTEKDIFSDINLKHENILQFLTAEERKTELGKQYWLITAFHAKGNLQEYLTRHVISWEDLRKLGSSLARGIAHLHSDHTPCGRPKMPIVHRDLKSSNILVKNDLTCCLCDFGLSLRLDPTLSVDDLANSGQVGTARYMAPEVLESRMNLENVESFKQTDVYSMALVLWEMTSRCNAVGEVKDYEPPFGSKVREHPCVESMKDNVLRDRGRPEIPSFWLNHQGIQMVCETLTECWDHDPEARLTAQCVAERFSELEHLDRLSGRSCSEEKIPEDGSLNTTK
BMPR1A (ALK3), sequence (P36894 24-532): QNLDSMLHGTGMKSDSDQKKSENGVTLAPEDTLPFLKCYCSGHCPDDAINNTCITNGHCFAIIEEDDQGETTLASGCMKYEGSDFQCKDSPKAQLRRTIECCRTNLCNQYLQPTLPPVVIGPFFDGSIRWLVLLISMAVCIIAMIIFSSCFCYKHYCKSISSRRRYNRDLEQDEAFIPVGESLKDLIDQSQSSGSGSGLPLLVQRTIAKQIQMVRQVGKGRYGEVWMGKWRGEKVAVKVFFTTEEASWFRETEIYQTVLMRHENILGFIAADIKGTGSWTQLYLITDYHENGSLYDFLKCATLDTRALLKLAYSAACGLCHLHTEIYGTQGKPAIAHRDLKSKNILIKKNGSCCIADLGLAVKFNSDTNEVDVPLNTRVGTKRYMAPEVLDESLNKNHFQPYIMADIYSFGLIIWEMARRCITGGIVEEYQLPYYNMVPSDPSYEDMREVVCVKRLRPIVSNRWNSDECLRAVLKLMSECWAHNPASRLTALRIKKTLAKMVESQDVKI
BMPR1B (ALK6), sequence (O00238 14-502): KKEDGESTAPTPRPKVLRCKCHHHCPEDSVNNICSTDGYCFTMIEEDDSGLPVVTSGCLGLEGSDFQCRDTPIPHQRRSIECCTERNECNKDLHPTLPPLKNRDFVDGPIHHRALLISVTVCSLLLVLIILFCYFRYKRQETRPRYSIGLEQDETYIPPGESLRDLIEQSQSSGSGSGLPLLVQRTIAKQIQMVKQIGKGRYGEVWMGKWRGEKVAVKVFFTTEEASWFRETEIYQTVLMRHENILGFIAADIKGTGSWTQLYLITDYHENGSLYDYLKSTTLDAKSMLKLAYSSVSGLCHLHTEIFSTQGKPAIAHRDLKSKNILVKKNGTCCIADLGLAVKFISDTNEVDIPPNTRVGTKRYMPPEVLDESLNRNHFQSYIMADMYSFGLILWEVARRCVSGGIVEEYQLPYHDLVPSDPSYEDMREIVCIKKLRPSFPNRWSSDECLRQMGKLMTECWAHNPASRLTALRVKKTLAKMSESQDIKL
ACVRL1 (ALK1), sequence (P37023 22-503): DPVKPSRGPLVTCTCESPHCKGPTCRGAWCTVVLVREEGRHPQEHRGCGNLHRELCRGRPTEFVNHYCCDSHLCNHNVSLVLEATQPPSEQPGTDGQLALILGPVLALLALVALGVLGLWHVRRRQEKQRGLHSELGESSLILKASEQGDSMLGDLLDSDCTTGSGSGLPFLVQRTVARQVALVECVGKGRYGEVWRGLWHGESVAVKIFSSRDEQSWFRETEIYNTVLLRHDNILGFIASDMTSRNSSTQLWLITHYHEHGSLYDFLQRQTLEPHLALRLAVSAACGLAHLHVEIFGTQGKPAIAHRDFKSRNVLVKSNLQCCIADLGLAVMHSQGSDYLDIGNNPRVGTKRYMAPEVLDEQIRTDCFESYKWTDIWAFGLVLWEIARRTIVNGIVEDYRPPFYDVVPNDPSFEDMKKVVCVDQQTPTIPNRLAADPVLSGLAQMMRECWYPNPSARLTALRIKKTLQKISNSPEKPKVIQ
ACVR2B, sequence (Q13705 19-512): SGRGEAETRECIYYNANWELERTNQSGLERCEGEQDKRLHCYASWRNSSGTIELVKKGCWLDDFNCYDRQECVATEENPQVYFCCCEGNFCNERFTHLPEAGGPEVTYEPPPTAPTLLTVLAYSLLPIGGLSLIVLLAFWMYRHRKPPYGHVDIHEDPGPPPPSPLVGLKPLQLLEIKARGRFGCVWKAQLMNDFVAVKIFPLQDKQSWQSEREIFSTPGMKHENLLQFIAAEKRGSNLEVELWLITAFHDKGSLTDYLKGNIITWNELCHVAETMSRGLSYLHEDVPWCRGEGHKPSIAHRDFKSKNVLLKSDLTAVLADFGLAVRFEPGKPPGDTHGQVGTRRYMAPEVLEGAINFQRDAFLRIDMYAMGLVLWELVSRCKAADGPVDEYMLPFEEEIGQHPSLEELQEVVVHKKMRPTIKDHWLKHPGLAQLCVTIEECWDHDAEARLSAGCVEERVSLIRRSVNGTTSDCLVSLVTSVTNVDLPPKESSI

`NC(=O)c1cccc(CNC(=O)c2ccc3nc(-c4ccc5cnccc5c4)n(C4CCCC4)c3c2)c1` [CDD-1281, N-(3-Carbamoylbenzyl)-1-cyclopentyl-2-(isoquinolin-6-yl)-1H-benzo[d]imidazole-6-carboxamide]: the “fold increase of half-life in MLM” value in series [1] is 3.5 fold. Further, in [2], the “phosphorylation of SMAD1/5 (pSMAD1/5)” value is listed as “significantly decreased”. In addition, the selectivity on BMPR1A (ALK3), at TGFBR1 (ALK5) and at BMPR1B (ALK6) was more than 830× in each case. The “fold higher potency (IC50)” value at BMPR2 is 1.5 fold. Also, the “fold increase of half-life in HLM” value in series [3] worked out at 11.0 fold.

Take `CNC(=O)[C@@H]1CC[C@@H](n2c(-c3ccc4cnccc4c3)nc3ccc(C(=O)NCc4cccc(C(N)=O)c4)cc32)C1` [CDD-1115, N-(3-Carbamoylbenzyl)-2-(isoquinolin-6-yl)-1-((1R,3R)-3-(methylcarbamoyl)cyclopentyl)-1H-benzo[d]imidazole-6-carboxamide]: the IC50 against TGFBR2 is more than 1 µM; against ACVR1B (ALK4) it was “inactive”; at ACVR2B it was “inactive”; against ACVR2A, “inactive”. Also, the “selectivity over BMPR2” value was more than 555 fold on TGFBR2 (TGFBR2, text); more than 100 fold at ACVR1 (ALK2); more than 100 fold on ACVRL1 (ALK1); more than 555 fold on BMPR1A (ALK3) (ALK3, text); more than 555 fold at TGFBR1 (ALK5) (ALK5, text); more than 555 fold on BMPR1B (ALK6) (ALK6, text). Further, the selectivity at TGFBR2 (TGFBR2 vs BMPR2), at BMPR1A (ALK3), on TGFBR1 (ALK5) and on BMPR1B (ALK6) was more than 555× in each case. Moreover, the “melting temperature (Tm)” value on BMPR2 kinase domain was determined as 67.8 °C.
